# From ChEMBL document CHEMBL4477180, “Synthesis and Structure-Activity Relationships of N-Dihydrocoptisine-8-ylidene Aromatic Amines and N-Dihydrocoptisine-8-ylidene Aliphatic Amides as Antiulcerative Colitis Agents Targeting XBP1” (J Nat Prod, 2016)
# The source made the active and inactive calls. The calls are words filed in the database; no cut-off is given here.
# Assays:
# [1] = test system: Mus musculus; experiment: Antiulcerative activity in DSS-induced C57BL/6J mouse model of acute ulcerative colitis assessed as body weight loss at 300 mg/kg, po measured over 7 days (reference value: 18%); format: functional
# [2] = test system: Mus musculus; experiment: Antiulcerative activity in DSS-induced C57BL/6J mouse model of acute ulcerative colitis assessed as colon contracture at 300 mg/kg, po measured over 7 days (reference value: 37 %); format: functional
# In short: (§1)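 Acute DSS colitis in C57bl/6j mice (n = 8/group), oral dosing (200 mg/kg test, SASP 300 mg/kg), 7-day trial with normal and DSS model groups. Colon length was measured at the end of the trial, and contracture was given as percentage shortening versus normal controls.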
# [3] = test system: Mus musculus; experiment: Antiulcerative activity in DSS-induced C57BL/6J mouse model of acute ulcerative colitis assessed as inhibition of disease activity index at 300 mg/kg, po measured over 7 days relative to control; format: functional; settings: 168 h
# In short: (§2)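 Disease activity index (DAI) was scored in DSS-induced acute UC C57bl/6j mice (n = 8/group) given oral compound at 200 mg/kg or SASP at 300 mg/kg over 7 days. Inhibition ratio (IR %) is reported relative to the DSS model group.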
# [4] = test system: Mus musculus; experiment: Antiulcerative activity in DSS-induced C57BL/6J mouse model of acute ulcerative colitis assessed as colon macroscopic damage index at 300 mg/kg, po measured over 7 days (reference value: 4.63 +/- 0.52); format: functional
# [5] = test system: Mus musculus; experiment: Antiulcerative activity in DSS-induced C57BL/6J mouse model of acute ulcerative colitis assessed as partial disappearance of inflammatory edema at 300 mg/kg, po measured over 7 days by microscopic analysis
# [6] = Cytotoxicity against rat IEC-6 cells assessed as survival at 10 uM by MTT assay; format: cell-based; settings: read-out: Survival
# [7] = target: T1, X-box-binding protein 1 (Rattus norvegicus) (UniProt Q9R1S4); experiment: Activation of XBP1 in rat IEC-6 cells assessed as transcriptional activity at 10 uM measured after 48 hrs by dual luciferase reporter gene assay relative to con 2; format: cell-based
# T1 sequence (whole entry): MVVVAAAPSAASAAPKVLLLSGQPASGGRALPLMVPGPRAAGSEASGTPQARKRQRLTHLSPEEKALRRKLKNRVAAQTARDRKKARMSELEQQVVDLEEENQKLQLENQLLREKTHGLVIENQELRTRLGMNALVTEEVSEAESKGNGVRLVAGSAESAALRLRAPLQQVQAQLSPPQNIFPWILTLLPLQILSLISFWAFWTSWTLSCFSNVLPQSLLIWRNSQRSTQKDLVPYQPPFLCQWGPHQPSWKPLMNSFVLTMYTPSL
# In short: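 XBP1 transcriptional activity read by dual luciferase reporter in growth-phase IEC-6 cells (5 × 10⁴ cells/well). Cells had 4 h plasmid transfection at 37 °C, 5% CO₂, then were coincubated 48 h with compound at 10 μM. Con 1 served as background contrast and con 2 as the pGL3-basic vector control.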
# [8] = target: T2, X-box-binding protein 1 (Rattus norvegicus, UniProt Q9R1S4); experiment: Activation of XBP1 in rat IEC-6 cells assessed as transcriptional activity measured after 48 hrs by dual luciferase reporter gene assay; format: cell-based
# T2 sequence (Q9R1S4 whole entry): T1 sequence (whole entry)
# In short: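 Dose–effect version of the IEC-6 XBP1 dual luciferase reporter assay. Cells (5 × 10⁴/well) had 4 h plasmid transfection at 37 °C, 5% CO₂, then 48 h coincubation with compound; EC₅₀ was taken from the dose–effect relationship.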
# [9] = test system: Mus musculus; experiment: Antiulcerative activity in DSS-induced C57BL/6J mouse model of acute ulcerative colitis assessed as body weight loss at 200 mg/kg, po measured over 7 days (reference value: 18%); format: functional
# [10] = test system: Mus musculus; experiment: Antiulcerative activity in DSS-induced C57BL/6J mouse model of acute ulcerative colitis assessed as colon contracture at 200 mg/kg, po measured over 7 days (reference value: 37 %); format: functional; in short: as §1
# [11] = test system: Mus musculus; experiment: Antiulcerative activity in DSS-induced C57BL/6J mouse model of acute ulcerative colitis assessed as inhibition of disease activity index at 200 mg/kg, po measured over 7 days relative to control; format: functional; settings: 168 h; in short: as §2
# [12] = test system: Mus musculus; experiment: Antiulcerative activity in DSS-induced C57BL/6J mouse model of acute ulcerative colitis assessed as colon macroscopic damage index at 200 mg/kg, po measured over 7 days (reference value: 4.63 +/- 0.52); format: functional
# [13] = test system: Mus musculus; experiment: Antiulcerative activity in DSS-induced C57BL/6J mouse model of acute ulcerative colitis assessed as improvement in colon lesion at 200 mg/kg, po measured over 7 days by microscopic analysis; format: functional, organism-based
# In short: (§3)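 At the end of the 7-day DSS acute UC trial in C57bl/6j mice (oral 200 mg/kg; SASP 300 mg/kg; normal and model groups), colon tissue was examined microscopically after HE staining at ×200 for histopathological change.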
# [14] = test system: Mus musculus; experiment: Antiulcerative activity in DSS-induced C57BL/6J mouse model of acute ulcerative colitis assessed as regular arrangement of IEC cells at 200 mg/kg, po measured over 7 days by microscopic analysis; format: functional, organism-based; in short: as §3
SMILES,viability at 10 µM [6] [%],fold change (FC) [7],EC50 ([8]; read-out: EC50) [nM],also measured
O=C(O)C1=C/C(=N\Nc2ccc(S(=O)(=O)Nc3ccccn3)cc2)C=CC1=O,–,–,–,Activity [1]: 9%; Activity [2]: 24%; inhibition in vivo at 300 mg/kg [3]: 18%; Activity [4]: 3.17; Activity [5]: Active
CCCCCC(=O)/N=c1\c2c3c(ccc2cc2n1CCc1cc4c(cc1-2)OCO4)OCO3,79 to 103,> 1.07,70.8,–
[Cl-].c1c2c(cc3c1OCO3)-c1cc3ccc4c(c3c[n+]1CC2)OCO4 [COPTISINE CHLORIDE],79 to 103,–,–,Ratio [7]: 0.78 to 107; EC50 [8]: Not Active
Clc1ccc(/N=c2/c3c4c(ccc3cc3n2CCc2cc5c(cc2-3)OCO5)OCO4)cc1,79 to 103,> 1.07,174,–
CCCCC(=O)/N=c1\c2c3c(ccc2cc2n1CCc1cc4c(cc1-2)OCO4)OCO3,79 to 103,> 1.07,32.5,Activity [9]: 10%; Activity [10]: 15%; inhibition in vivo at 200 mg/kg [11]: 33%; Activity [12]: 2.63; Activity [13]: Active
Cc1ccc(/N=c2/c3c4c(ccc3cc3n2CCc2cc5c(cc2-3)OCO5)OCO4)cc1,79 to 103,> 1.07,13.2,Activity [9]: 11%; Activity [10]: 9%; inhibition in vivo at 200 mg/kg [11]: 27%; Activity [12]: 2.63; Activity [14]: Active
c1ccc(/N=c2/c3c4c(ccc3cc3n2CCc2cc5c(cc2-3)OCO5)OCO4)cc1,79 to 103,> 1.07,113,–
CCCCCCCC(=O)/N=c1\c2c3c(ccc2cc2n1CCc1cc4c(cc1-2)OCO4)OCO3,79 to 103,–,–,Ratio [7]: 0.78 to 107; EC50 [8]: Not Active
CCC(=O)/N=c1\c2c3c(ccc2cc2n1CCc1cc4c(cc1-2)OCO4)OCO3,79 to 103,> 1.07,289,–
COc1ccc(/N=c2/c3c4c(ccc3cc3n2CCc2cc5c(cc2-3)OCO5)OCO4)cc1,79 to 103,–,184,Ratio [7]: 0.78 to 107
O=c1c2c3c(ccc2cc2n1CCc1cc4c(cc1-2)OCO4)OCO3,–,> 1.07,79.8,–
CC(=O)/N=c1\c2c3c(ccc2cc2n1CCc1cc4c(cc1-2)OCO4)OCO3,79 to 103,> 1.07,283,–
CCCCCCC(=O)/N=c1\c2c3c(ccc2cc2n1CCc1cc4c(cc1-2)OCO4)OCO3,79 to 103,–,–,Ratio [7]: 0.78 to 107; EC50 [8]: Not Active
CCCC(=O)/N=c1\c2c3c(ccc2cc2n1CCc1cc4c(cc1-2)OCO4)OCO3,79 to 103,> 1.07,119,–
N=c1c2c3c(ccc2cc2n1CCc1cc4c(cc1-2)OCO4)OCO3,79 to 103,–,–,Ratio [7]: 0.78 to 107; EC50 [8]: Not Active
Brc1ccc(/N=c2/c3c4c(ccc3cc3n2CCc2cc5c(cc2-3)OCO5)OCO4)cc1,79 to 103,> 1.07,48.9,–
Fc1ccc(/N=c2/c3c4c(ccc3cc3n2CCc2cc5c(cc2-3)OCO5)OCO4)cc1,79 to 103,> 1.07,346,–
